# Bioassay records as filed in PubChem BioAssay.
# Most compounds without a hit are left out; they make up all but 2.9% or so of the library.
# FAS TE block – inhibitors of human fatty acid synthase thioesterase domain; P49327; recombinant FAS-TE, OMFH fluorogenic substrate, fluorescence endpoint; inhibition, % at 15 µM; 360,000 tested, 0.67% active; AID 602261;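 active = compounds whose normalised, plate-corrected inhibition of enzyme fluorescence in the single-dose primary screen is 50% or more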
# ADAM10 inh – inhibitors of human ADAM10; AID 720582; inhibition, % at 7 µM; 370,000 tested, 0.62% active; O14672; recombinant ADAM10, EDANS/DABCYL FRET peptide cleavage, 3 h;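 active = inhibition above a per-campaign cutoff equal to the mean of compounds falling between control-based bounds plus 3 SD, cut at about 20% in these data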
# Arrestin-AP2 inh – inhibitors of human beta-arrestin and AP2 interaction. AID 504490. inhibition, % at 10 µM. FITC-arrestin peptide / GST-AP2 beads, flow cytometry; AP2 beta2 appendage carries R879A mutation. 340,000 tested, 0.31% active;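 active = inhibition above a set limit, near 3 SD of compounds lacking own fluorescence, cut at about 54% in these data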
#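 Material – GST-tagged AP2 beta2-adaptin appendage (R879A) on 4 µm glutathione beads · Probe or stimulus – fluorescein-tagged arrestin peptide at 50 nM final · Timing – 12 min plus 1 h, RT · Detection – bead flow cytometry, FITC channel · Read-out basis – inhibition as reduced fluorescein signal on beads, percent · Medium – PBS plus Tween 20 (0.05%) and BSA (0.1%)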
# CaV13 FRET inh – Disruptors of the CACNA1D IQ motif to Ca2+-dependent inactivation inhibitor domain association, primary screening, Förster resonance energy transfer in intact living …; HEK cells, CFP/YFP FRET ICDI-IQ, plate reader, 10 min; percent FRET-ratio fall versus neutral wells; inhibition, % at 12.3 µM; 340,000 tested, 0.098% active;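 active = mean replicate inhibition of at least 30% and at least 1% of replicates passing that level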
# ADAM17 inh – inhibitors of human ADAM17 | inhibition, % at 6.95 µM | 370,000 tested, 0.83% active | recombinant ADAM17, EDANS/DABCYL FRET peptide cleavage | AID 720648;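 active = inhibition above the mean of compounds lying between control limits plus 3 SD, set per campaign, cut at about 8.5% in these data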
# NRP1-CendR mod – NRP-1/CendR interaction modulation | O14786 | FAM-RPARPAR peptide binding to NRP-1, fluorescence polarization | inhibition, % at 25 µM | 360,000 tested, 0.85% active | AID 602438;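 active = inhibition or corrected inhibition above about 18%, plus a signal ratio from 0.5 to 1.5, limit read from the data, passing the limit was not always enough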
# Arr AP2 CP1 – human beta-arrestin and AP2 interaction inhibition, cherry pick; 1,300 tested, 2% active; GST-AP2 beads, FITC arrestin peptide binding, flow cytometry; GST-fused beta2-adaptin appendage, R879A mutant; AID 504908; shares compounds with Arrestin-AP2 inh; inhibition, % at 10 µM;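 active = inhibition above a set limit, roughly 3 SD of non-fluorescent compound noise, cut at about 38% in these data; inactive = inhibition at or below that limit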;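 note: loss of bead fluorescence from 50 nM FITC arrestin peptide bound to appendage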
# GST GSH counter – counter-screen for beta-arrestin AP2 inhibitors: GST-GSH bead binding; inhibition, % at 10 µM; GST-fluorescein binding to GSH beads, fluorescence; 1,300 tested, 2% active; shares compounds with Arrestin-AP2 inh;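 active = inhibition above 50%, about 3 SD of the inhibition seen with non-fluorescent compounds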;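 note: fluorescein maleimide labelled GST captured on 4 micron glutathione beads; higher means more loss of bead fluorescence from quenching or blocked binding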
# FAS-TE inh conf – confirmation of human fatty acid synthase thioesterase inhibitors; shares compounds with FAS TE block; recombinant FAS-TE, OMFH fluorogenic substrate, fluorescence; inhibition, % at 15 µM; 2,300 tested, 45% active;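 active = compounds inhibiting the enzyme by at least 50% at 15 µM in any one of the replicates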
# A number is an active result; - = inactive; . = not tested or not shown; + = active, no number.
SMILES,FAS TE block,ADAM10 inh,Arrestin-AP2 inh,CaV13 FRET inh,ADAM17 inh,NRP1-CendR mod,others
CCOC(=O)[C@]12Cc3cc(Cl)ccc3[C@H]1N(C(C)C)C(=O)c1ccccc12,68,-,.,-,-,-,FAS-TE inh conf=-
c1ccc2c(c1)cc1ccc3cccc4ccc2c1c34,-,-,57,-,-,-,Arr AP2 CP1=-;GST GSH counter=-
O=C(N/N=C/c1c(O)n(C2CCCCC2)c(=S)[nH]c1=O)c1ccccc1O,55,-,-,-,-,-,FAS-TE inh conf=42
CCOC(=O)[C@]12Cc3cc(C)ccc3[C@H]1N(C)C(=O)c1ccccc12,-,-,.,-,-,-,
CCOC(=O)[C@]12Cc3cc4ccccc4cc3[C@H]1N(Cc1ccccc1)C(=O)c1ccccc12,61,-,.,-,-,-,FAS-TE inh conf=-
CCOC(=O)CC[C@@H]1CC[C@]2(CCCN(Cc3ccncc3)C2)O1,.,-,.,.,-,.,
O=C(NCCN1CCC2(CC1)C(=O)NCN2c1ccccc1)c1cccc(F)c1,.,-,.,-,-,.,
COc1ccccc1-n1c(CNCC2CCCO2)nc2ccccc2c1=O (configuration not stated),-,-,60,-,-,-,Arr AP2 CP1=-;GST GSH counter=-
CN(C)c1ccc(C=C2C(=O)NC(=O)NC2=O)cc1[N+](=O)[O-],-,-,-,-,-,-,
CC1CN1P(=O)(Oc1ccc2ccccc2c1)N1CC1C (configuration not stated),-,-,-,-,-,-,
Cc1cc(=O)oc2cc(OCC(=O)N3CCN(C(C)c4ccccc4)CC3)c(Cl)cc12 (configuration not stated),60,-,-,-,-,-,FAS-TE inh conf=67
CCN(CC)C(=O)c1ccc(N(Cc2ccccc2)S(C)(=O)=O)cc1,-,-,-,-,-,-,
C[C@@H]1CNCCN1c1ccc(N2CC[C@@H](O)C2)c(C#N)c1,.,-,.,-,-,.,
O=S(=O)(NC1CCCCCCC1)OCC(Cl)(Cl)Cl,-,-,-,-,-,22,
CSc1nc(N)c(N=Nc2ccc([As](=O)(O)O)cc2)c(=O)[nH]1,54,-,-,-,9.1,-,FAS-TE inh conf=59
CC[C@@H]1C[C@H]2CC[C@H](O2)[C@H](C)C(=O)O[C@@H](C)C[C@@H]2CC[C@@H](O2)[C@@H](C)C(=O)O[C@H](C)C[C@H]2CC[C@H](O2)[C@H](C)C(=O)O[C@@H](C)C[C@@H]2CC[C@@H](O2)[C@@H](C)C(=O)O1,.,-,.,.,-,.,
Cc1ccc2c(c1Cl)NC(C(=O)O)C1CC(Sc3ccccc3[N+](=O)[O-])C(Cl)C21 (configuration not stated),-,.,-,.,.,-,
CCCCCN1C(=O)c2cc(OC)ccc2[C@@]2(C(=O)OCC)Cc3cc(Cl)ccc3[C@@H]12,85,-,.,-,-,-,FAS-TE inh conf=-
CCOC(=O)[C@]12Cc3cc(OC)ccc3[C@H]1N(C)C(=O)c1ccccc12,-,-,.,-,-,-,
O=C1NC(=O)C(=Cc2cc3c(cc2[N+](=O)[O-])OCO3)C(=O)N1,-,-,-,-,-,-,
Cc1cc(N2CCNC[C@H]2C)ccc1N1CCN[C@H](C)C1,.,-,.,-,-,.,
CC1C2Cc3ccc(O)cc3C1(C)CCN2CC1CC1 (configuration not stated),.,-,.,.,-,.,
O=C1C=C(N2CC2)c2ccccc2C1=O,-,-,.,-,-,25,
COc1ccc(C(=O)C23CN4CN(CN(C4)C2)C3)cc1,-,-,-,-,-,-,
CCOC(=O)[C@]12Cc3cc(Cl)ccc3[C@H]1N(CC(=O)OC)C(=O)c1ccccc12,55,.,.,.,.,-,FAS-TE inh conf=-
SMILES,FAS TE block,ADAM10 inh,Arrestin-AP2 inh,CaV13 FRET inh,ADAM17 inh,NRP1-CendR mod,others
COC(=O)C1=C(c2ccc(F)cc2OCc2ccccc2)C[C@@H]2CC[C@H]1N2C(=O)NCCNC(C)=O,-,-,-,-,-,30,
CCOC(=O)[C@]12Cc3cc(OC)ccc3[C@H]1N(C1CCCCC1)C(=O)c1ccccc12,77,-,.,-,-,-,FAS-TE inh conf=72
CCOC(=O)C1(CCOc2ccccc2)CCN(Cc2ccc(C)s2)CC1,-,-,57,-,-,-,Arr AP2 CP1=-;GST GSH counter=-
COC(=O)[C@@]1(O)c2c(oc3cccc(O)c3c2=O)C=C[C@H]1O,.,-,.,.,-,.,
O=C(NCCN1CCC2(CC1)C(=O)NCN2c1ccccc1)c1ccc(F)c(F)c1,.,-,.,-,-,.,
CCOC(=O)[C@]12Cc3cc4ccccc4cc3[C@H]1N(Cc1ccccc1)C(=O)c1cc(OC)ccc12,65,-,.,-,-,-,FAS-TE inh conf=-
S=P(c1ccccc1)(c1ccccc1)c1c[n+](Cc2ccccc2)c2ccccn12,.,-,.,.,-,.,
CCN1CCN(S(=O)(=O)c2ccc(Cl)nc2)CC1,-,-,-,-,-,28,
COC(=O)C1=C(c2ccc(C(C)=O)cc2)C[C@@H]2CC[C@H]1N2C(=O)N1CCOCC1,-,-,-,-,-,-,
CCOC(=O)[C@]12Cc3cc(Cl)ccc3[C@H]1N(Cc1ccccc1)C(=O)c1cc(OC)ccc12,-,-,.,-,-,-,
C[C@@H]1CNCCN1c1ccc(N2CC[C@H](O)C2)c(C#N)c1,.,-,.,-,-,.,
O=C(NC1CN2CCC1CC2)c1cc(-c2ccc(Cl)cc2)nc2ccccc12 (configuration not stated),.,-,.,.,-,.,
CN(C)c1ccc(C=C2C(=O)NC(=S)NC2=O)cc1[N+](=O)[O-],-,-,64,-,-,-,Arr AP2 CP1=-;GST GSH counter=-
Cc1ccc2nc(-c3ccc(CN4CCC(n5c(=O)[nH]c6cc(Cl)ccc65)CC4)cc3)c(-c3ccccc3)nc2c1,.,-,.,-,-,.,
CCOC(=O)[C@]12Cc3cc(OC)c(OC)cc3[C@H]1N(Cc1ccccc1)C(=O)c1ccccc12,-,-,-,-,-,-,
CCOC(=O)[C@]12Cc3cc(Cl)ccc3[C@H]1N(C1CCCCC1)C(=O)c1ccccc12,77,.,.,.,.,-,FAS-TE inh conf=71
CC(C)(C)n1nnnc1C1CN=C(c2ccccc2)c2cc(Cl)ccc2N1 (configuration not stated),.,-,.,.,-,.,
COC(=O)C1C(c2ccc(I)cc2)CC2CCC1N2C (configuration not stated),.,-,.,.,-,.,
